For 24 compounds, inhibition results are on record in ChEMBL document CHEMBL3232963, “Discovery of a potent and selective α3β4 nicotinic acetylcholine receptor antagonist from an α-conotoxin synthetic combinatorial library” (J Med Chem, 2014).

For orientation: inhibition means the drop in the measured response relative to a control, in per cent.

Bridge positions count the residues as written; N and C are the ends. Square brackets hold non-standard residues; d marks the D form. Peptide text beside a SMILES is read from it. Nle = CCCC[C@H](N)C(=O)O; Nva = CCC[C@H](N)C(=O)O; Abu = CC[C@H](N)C(=O)O

The target in the assay is Neuronal acetylcholine receptor; alpha3/beta4 (Rattus norvegicus) (UniProt P04757+P12392). In words: Antagonist activity at rat alpha3beta4 nAChR expressed in HEK293 cells assessed as inhibition of epibatadine-induced effect at 10 uM after 30 mins by fluorescent membrane potential assay relative to mecamylamine. In kind it is cell-based. In short, it runs like this:
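Rat α3β4 nAChR stably expressed in HEK293 cells; crude, SPE-desalted individual peptides tested at 10 μM in HBSS with membrane potential blue dye, 30 min at 37 °C. Fluorescence change read after epibatidine (0.1 μM). Percent inhibition set against 10 μM mecamylamine taken as 100%.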
Take `CCC[C@@H]1NC(=O)[C@H](Cc2c[nH]c3ccccc23)NC(=O)[C@H]([C@H](C)CC)NC(=O)[C@@H]2CSSC[C@H](NC(=O)CN)C(=O)N[C@@H](CSSC[C@@H](C(=O)O)NC(=O)[C@H](Cc3ccc(O)cc3)NC1=O)C(=O)N[C@@H](CO)C(=O)N[C@@H](Cc1cnc[nH]1)C(=O)N1CCC[C@H]1C(=O)N1CCC[C@H]1C(=O)N2`: the inhibition was determined as 56.5%.

For the compound `CCCC[C@@H]1NC(=O)[C@H](CC)NC(=O)[C@H](Cc2ccccc2)NC(=O)[C@@H]2CSSC[C@H](NC(=O)CN)C(=O)N[C@@H](CSSC[C@@H](C(=O)O)NC(=O)[C@@H]3CCCN3C1=O)C(=O)N[C@@H](CO)C(=O)N[C@@H](Cc1cnc[nH]1)C(=O)N1CCC[C@H]1C(=O)N[C@@H](CC)C(=O)N2` (H-GCCSHP[Abu]CF[Abu][Nle]PC-OH; disulfide 2-8, 3-13), the inhibition amounted to 35.5%.

On to `CCCC[C@@H]1NC(=O)[C@H](CO)NC(=O)[C@@H]2CSSC[C@@H](C(=O)O)NC(=O)[C@@H]3CCCN3C(=O)[C@H](CCC)NC(=O)[C@H](CC)NC(=O)[C@H](Cc3ccccc3)NC(=O)[C@H](CSSC[C@H](NC(=O)CN)C(=O)N2)NC(=O)[C@@H]2CCCN2C(=O)[C@@H]2CCCN2C1=O` (H-GCCS[Nle]PPCF[Abu][Nva]PC-OH; disulfide 2-8, 3-13), for which the inhibition is 35.7%.

Turning to `CCC[C@@H]1NC(=O)[C@H](Cc2c[nH]c3ccccc23)NC(=O)[C@H](Cc2ccccc2)NC(=O)[C@@H]2CSSC[C@H](NC(=O)CN)C(=O)N[C@@H](CSSC[C@@H](C(=O)O)NC(=O)[C@@H]3CCCN3C1=O)C(=O)N[C@@H](CO)C(=O)N[C@@H](Cc1cnc[nH]1)C(=O)N1CCC[C@H]1C(=O)N[C@@H](CC)C(=O)N2` (H-GCCSHP[Abu]CFW[Nva]PC-OH; disulfide 2-8, 3-13), the inhibition came out at 36.2%.

On to `CCCC[C@@H]1NC(=O)[C@H](CC2C=Nc3ccccc32)NC(=O)[C@H]([C@H](C)CC)NC(=O)[C@@H]2CSSC[C@H](NC(=O)CN)C(=O)N[C@@H](CSSC[C@@H](C(=O)O)NC(=O)[C@@H]3CCCN3C1=O)C(=O)N[C@@H](CO)C(=O)N[C@@H](CCCC)C(=O)N1CCC[C@H]1C(=O)N[C@@H](CC)C(=O)N2` (some centres undefined), for which the inhibition amounted to 51.4%.

Consider `CCC[C@@H]1NC(=O)[C@H](Cc2c[nH]c3ccccc23)NC(=O)[C@H](Cc2ccccc2)NC(=O)[C@@H]2CSSC[C@H](NC(=O)CN)C(=O)N[C@@H](CSSC[C@@H](C(=O)O)NC(=O)[C@H](Cc3ccc(O)cc3)NC1=O)C(=O)N[C@@H](CO)C(=O)N[C@@H](Cc1cnc[nH]1)C(=O)N1CCC[C@H]1C(=O)N[C@@H](CC)C(=O)N2` (H-GCCSHP[Abu]CFW[Nva]YC-OH; disulfide 2-8, 3-13), for which the inhibition came to 72.1%.

Consider `CCCC[C@@H]1NC(=O)[C@H](CC)NC(=O)[C@H]([C@H](C)CC)NC(=O)[C@@H]2CSSC[C@H](NC(=O)CN)C(=O)N[C@@H](CSSC[C@@H](C(=O)O)NC(=O)[C@@H]3CCCN3C1=O)C(=O)N[C@@H](CO)C(=O)N[C@@H](CCCC)C(=O)N1CCC[C@H]1C(=O)N1CCC[C@H]1C(=O)N2`, for which the inhibition came out at 31.3%.

`CCCC[C@@H]1NC(=O)[C@H](CO)NC(=O)[C@@H]2CSSC[C@@H](C(=O)O)NC(=O)[C@@H]3CCCN3C(=O)[C@H](CCC)NC(=O)[C@H](Cc3c[nH]c4ccccc34)NC(=O)[C@H]([C@H](C)CC)NC(=O)[C@H](CSSC[C@H](NC(=O)CN)C(=O)N2)NC(=O)[C@@H]2CCCN2C(=O)[C@@H]2CCCN2C1=O`: the inhibition was found to be 38.9%.

On to `CCCC[C@@H]1NC(=O)[C@H](CC2C=Nc3ccccc32)NC(=O)[C@H]([C@H](C)CC)NC(=O)[C@@H]2CSSC[C@H](NC(=O)CN)C(=O)N[C@@H](CSSC[C@@H](C(=O)O)NC(=O)[C@@H]3CCCN3C1=O)C(=O)N[C@@H](CO)C(=O)N[C@@H](Cc1cnc[nH]1)C(=O)N1CCC[C@H]1C(=O)N[C@@H](CC)C(=O)N2` (some centres undefined), for which the inhibition came out at 15.4%.

Take `CCCC[C@@H]1NC(=O)[C@H](Cc2c[nH]c3ccccc23)NC(=O)[C@H](Cc2ccccc2)NC(=O)[C@@H]2CSSC[C@H](NC(=O)CN)C(=O)N[C@@H](CSSC[C@@H](C(=O)O)NC(=O)[C@H](Cc3ccc(O)cc3)NC1=O)C(=O)N[C@@H](CO)C(=O)N[C@@H](CCCC)C(=O)N1CCC[C@H]1C(=O)N[C@@H](CC)C(=O)N2` (H-GCCS[Nle]P[Abu]CFW[Nle]YC-OH; disulfide 2-8, 3-13): the inhibition worked out at 76%.

As for `CCC[C@@H]1NC(=O)[C@H](Cc2c[nH]c3ccccc23)NC(=O)[C@H]([C@H](C)CC)NC(=O)[C@@H]2CSSC[C@H](NC(=O)CN)C(=O)N[C@@H](CSSC[C@@H](C(=O)O)NC(=O)[C@H](Cc3ccc(O)cc3)NC1=O)C(=O)N[C@@H](CO)C(=O)N[C@@H](Cc1cnc[nH]1)C(=O)N1CCC[C@H]1C(=O)N[C@@H](CC)C(=O)N2`, the inhibition is 47.5%.

Take `CCCC[C@@H]1NC(=O)[C@H](CO)NC(=O)[C@@H]2CSSC[C@@H](C(=O)O)NC(=O)[C@@H]3CCCN3C(=O)[C@H](CCC)NC(=O)[C@H](CC)NC(=O)[C@H]([C@H](C)CC)NC(=O)[C@H](CSSC[C@H](NC(=O)CN)C(=O)N2)NC(=O)[C@@H]2CCCN2C(=O)[C@@H]2CCCN2C1=O`: the inhibition was found to be 45.7%.

In the case of `CCCC[C@@H]1NC(=O)[C@H](CC)NC(=O)[C@H]([C@H](C)CC)NC(=O)[C@@H]2CSSC[C@H](NC(=O)CN)C(=O)N[C@@H](CSSC[C@@H](C(=O)O)NC(=O)[C@@H]3CCCN3C1=O)C(=O)N[C@@H](CO)C(=O)N[C@@H](CCCC)C(=O)N1CCC[C@H]1C(=O)N[C@@H](CC)C(=O)N2`, the inhibition turned out to be 42.9%.

Turning to `CCCC[C@@H]1NC(=O)[C@H](Cc2c[nH]c3ccccc23)NC(=O)[C@H]([C@H](C)CC)NC(=O)[C@@H]2CSSC[C@H](NC(=O)CN)C(=O)N[C@@H](CSSC[C@@H](C(=O)O)NC(=O)[C@H](Cc3ccc(O)cc3)NC1=O)C(=O)N[C@@H](CO)C(=O)N[C@@H](Cc1cnc[nH]1)C(=O)N1CCC[C@H]1C(=O)N[C@@H](CC)C(=O)N2`, the inhibition was determined as 55.7%.

Take `CCCC[C@@H]1NC(=O)[C@H](CO)NC(=O)[C@@H]2CSSC[C@@H](C(=O)O)NC(=O)[C@@H]3CCCN3C(=O)[C@H](CCC)NC(=O)[C@H](Cc3c[nH]c4ccccc34)NC(=O)[C@H](Cc3ccccc3)NC(=O)[C@H](CSSC[C@H](NC(=O)CN)C(=O)N2)NC(=O)[C@@H]2CCCN2C(=O)[C@@H]2CCCN2C1=O` (H-GCCS[Nle]PPCFW[Nva]PC-OH; disulfide 2-8, 3-13): the inhibition turned out to be 37.1%.

For `CCCC[C@@H]1NC(=O)[C@H](CC)NC(=O)[C@H]([C@H](C)CC)NC(=O)[C@@H]2CSSC[C@H](NC(=O)CN)C(=O)N[C@@H](CSSC[C@@H](C(=O)O)NC(=O)[C@@H]3CCCN3C1=O)C(=O)N[C@@H](CO)C(=O)N[C@@H](Cc1cnc[nH]1)C(=O)N1CCC[C@H]1C(=O)N1CCC[C@H]1C(=O)N2`, the inhibition is 38.1%.

Regarding `CCCC[C@@H]1NC(=O)[C@H](CC)NC(=O)[C@H]([C@H](C)CC)NC(=O)[C@@H]2CSSC[C@H](NC(=O)CN)C(=O)N[C@@H](CSSC[C@@H](C(=O)O)NC(=O)[C@H](Cc3ccc(O)cc3)NC1=O)C(=O)N[C@@H](CO)C(=O)N[C@@H](CCCC)C(=O)N1CCC[C@H]1C(=O)N[C@@H](CC)C(=O)N2`, the inhibition turned out to be 72.6%.

In the case of `CCC[C@@H]1NC(=O)[C@H](CC)NC(=O)[C@H]([C@H](C)CC)NC(=O)[C@@H]2CSSC[C@H](NC(=O)CN)C(=O)N[C@@H](CSSC[C@@H](C(=O)O)NC(=O)[C@@H]3CCCN3C1=O)C(=O)N[C@@H](CO)C(=O)N[C@@H](Cc1cnc[nH]1)C(=O)N1CCC[C@H]1C(=O)N1CCC[C@H]1C(=O)N2`, the inhibition was 45.1%.

As for `CCCC[C@@H]1NC(=O)[C@H](Cc2c[nH]c3ccccc23)NC(=O)[C@H]([C@H](C)CC)NC(=O)[C@@H]2CSSC[C@H](NC(=O)CN)C(=O)N[C@@H](CSSC[C@@H](C(=O)O)NC(=O)[C@H](Cc3ccc(O)cc3)NC1=O)C(=O)N[C@@H](CO)C(=O)N[C@@H](Cc1cnc[nH]1)C(=O)N1CCC[C@H]1C(=O)N1CCC[C@H]1C(=O)N2`, the inhibition came to 43.9%.

Turning to `CCCC[C@@H]1NC(=O)[C@H](CC)NC(=O)[C@H](Cc2ccccc2)NC(=O)[C@@H]2CSSC[C@H](NC(=O)CN)C(=O)N[C@@H](CSSC[C@@H](C(=O)O)NC(=O)[C@@H]3CCCN3C1=O)C(=O)N[C@@H](CO)C(=O)N[C@@H](CCCC)C(=O)N1CCC[C@H]1C(=O)N1CCC[C@H]1C(=O)N2` (H-GCCS[Nle]PPCF[Abu][Nle]PC-OH; disulfide 2-8, 3-13), the inhibition was determined as 54.6%.

Turning to `CCC[C@@H]1NC(=O)[C@H](CC)NC(=O)[C@H]([C@H](C)CC)NC(=O)[C@@H]2CSSC[C@H](NC(=O)CN)C(=O)N[C@@H](CSSC[C@@H](C(=O)O)NC(=O)[C@H](Cc3ccc(O)cc3)NC1=O)C(=O)N[C@@H](CO)C(=O)N[C@@H](Cc1cnc[nH]1)C(=O)N1CCC[C@H]1C(=O)N1CCC[C@H]1C(=O)N2`, the inhibition amounted to 62.3%.

In the case of `CCCC[C@@H]1NC(=O)[C@H](CO)NC(=O)[C@@H]2CSSC[C@@H](C(=O)O)NC(=O)[C@H](Cc3ccc(O)cc3)NC(=O)[C@H](CCC)NC(=O)[C@H](CC)NC(=O)[C@H]([C@H](C)CC)NC(=O)[C@H](CSSC[C@H](NC(=O)CN)C(=O)N2)NC(=O)[C@H](CC)NC(=O)[C@@H]2CCCN2C1=O`, the inhibition was 59.4%.

Turning to `CCCC[C@@H]1NC(=O)[C@H](Cc2c[nH]c3ccccc23)NC(=O)[C@H](Cc2ccccc2)NC(=O)[C@@H]2CSSC[C@H](NC(=O)CN)C(=O)N[C@@H](CSSC[C@@H](C(=O)O)NC(=O)[C@@H]3CCCN3C1=O)C(=O)N[C@@H](CO)C(=O)N[C@@H](CCCC)C(=O)N1CCC[C@H]1C(=O)N1CCC[C@H]1C(=O)N2` (H-GCCS[Nle]PPCFW[Nle]PC-OH; disulfide 2-8, 3-13), the inhibition was 14.2%.

For `CCCC[C@@H]1NC(=O)[C@H](Cc2c[nH]c3ccccc23)NC(=O)[C@H](Cc2ccccc2)NC(=O)[C@@H]2CSSC[C@H](NC(=O)CN)C(=O)N[C@@H](CSSC[C@@H](C(=O)O)NC(=O)[C@H](Cc3ccc(O)cc3)NC1=O)C(=O)N[C@@H](CO)C(=O)N[C@@H](Cc1cnc[nH]1)C(=O)N1CCC[C@H]1C(=O)N1CCC[C@H]1C(=O)N2` (H-GCCSHPPCFW[Nle]YC-OH; disulfide 2-8, 3-13), the inhibition turned out to be 44%.
